The results in this text go back to ChEMBL document CHEMBL3392958, “Evaluation of two novel antioxidants with differential effects on curcumin-induced apoptosis in C2 skeletal myoblasts; involvement of JNKs” (Bioorg Med Chem, 2015).

Each structure is given as a SMILES string. The source made the active and inactive calls. The calls are words filed in the database; no cut-off is given here.

A short description of data set [1]: Antioxidant activity assessed as DPPH free radical scavenging activity after 30 mins by spectrophotometry. In kind it is physicochemical. The method in brief:
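DPPH radical (final 400 µM, in ethanol) mixed with test compound at 25–400 µM at room temperature; absorbance at 517 nm recorded at intervals over 90 min; % reducing capacity taken at 30 min, IC50 from this; means ± sem of at least two independent experiments.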
(In general: The DPPH test is a chemical assay of radical scavenging.)

The nature of data set [2]: Cytoprotective activity against H2O2-induced cytotoxicity in mouse C2 cells assessed as cell viability at 1 uM after 24 hrs by MTT assay (reference value: 83.1 +/- 3.5%). In kind it is functional. Particulars: C2, 24 h, read-out: Activity. A general note: Formazan colour is commonly taken as a measure of viable cells.
The nature of data set [3]: Cytoprotective activity against H2O2-induced cytotoxicity in mouse C2 cells assessed as cell viability at 15 uM after 24 hrs by MTT assay (reference value: 83.1 +/- 3.5%). Particulars: C2, 24 h, read-out: Activity. In kind it is functional.
The nature of data set [4]: Cytoprotective activity against H2O2-induced cytotoxicity in mouse C2 cells assessed as cell viability at 30 uM after 24 hrs by MTT assay (reference value: 83.1 +/- 3.5%). In kind it is functional. Particulars: C2, 24 h, read-out: Activity.
A short description of data set [5]: Cytoprotective activity against H2O2-induced cytotoxicity in mouse C2 cells assessed as cell viability at 50 uM after 24 hrs by MTT assay (reference value: 83.1 +/- 3.5%). In kind it is functional. Particulars: C2, 24 h, read-out: Activity.
Data set [6] can be described thus: Cytotoxic activity against mouse C2 cells assessed as cell viability at 15 uM after 24 hrs by MTT assay (reference value: 100%). In kind it is cell-based. Particulars: read-out: Activity. The method in brief: (§1)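 Serum-deprived C2 myoblasts (≥3 h, 70% confluence) incubated with compound alone (DMSO vehicle) for 24 h; MTT read at 540 nm after lysis in 0.1 M HCl/isopropanol, expressed as % of untreated control; means ± sem of ≥3 independent experiments.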

A short description of data set [7]: Cytoprotective activity against curcumin-induced cytotoxicity in mouse C2 cells assessed as cell viability at 15 uM after 24 hrs by MTT assay (reference value: 83.8 +/- 0.4%). In kind it is functional. Particulars: C2, 24 h, read-out: Activity.
For data set [8], the system named is C2. As to the kind of experiment: Inhibition of H2O2-induced ERK phosphorylation in mouse C2 cells at 15 uM pre-incubated for 30 mins before H2O2 exposure for 15 mins by SDS-PAGE and immunoblotting method. In kind it is cell-based. The method in brief:
(§2)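 C2 myoblasts pre-incubated 30 min with compound, then 1 mM H2O2 for 15 min. Lysates in buffer G (30 µg) run on SDS–PAGE and immunoblotted for phospho-ERKs or phospho-JNKs, actin as loading control; ECL, densitometry; means ± sem, ≥3 experiments; one-way ANOVA with Bonferroni post-test.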
In general terms: A western blot detects proteins with antibodies after separation by electrophoresis.

The test system of data set [9] is C2. Kind of data set: Inhibition of H2O2-induced JNK phosphorylation in mouse C2 cells at 15 uM pre-incubated for 30 mins before H2O2 exposure for 15 mins by SDS-PAGE and immunoblotting method. In kind it is cell-based. The method in brief:
as §2

Data set [10] deals with C2. Kind of data set: Inhibition of curcumin-induced ERK phosphorylation in mouse C2 cells at 15 uM pre-incubated for 30 mins before curcumin exposure for 15 mins by SDS-PAGE and immunoblotting method. In kind it is cell-based. The method in brief:
(§3)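 Cells pre-treated 30 min with compound, then 50 µM curcumin for 15 min; whole-cell extracts (buffer G, 30 µg) immunoblotted for phospho-ERKs, actin loading control, ECL and densitometry; means ± sem of ≥3 experiments, one-way ANOVA/Bonferroni.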

The subject of data set [11] is C2. Kind of data set: Inhibition of curcumin-induced JNK in mouse C2 cells assessed as reduction in c-Jun phosphorylation at 15 uM pre-incubated for 30 mins before curcumin exposure for 4 hrs by Western blotting method. In kind it is cell-based. The method in brief:
(§4)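 After 30 min pre-incubation with compound and 4 h 50 µM curcumin, nuclear extracts prepared by subcellular fractionation (25 µg) immunoblotted for phospho-c-Jun, with total c-Jun as loading control; densitometry, means ± sem of ≥3 experiments, one-way ANOVA/Bonferroni.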

The subject of data set [12] is C2. As to the kind of experiment: Inhibition of curcumin-induced apoptosis in mouse C2 cells assessed as reduction in PARP cleavage at 15 uM pre-incubated for 30 mins before curcumin exposure for 4 hrs by SDS-PAGE and immunoblotting method. In kind it is functional, cell-based. The method in brief:
(§5)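 C2 cells pre-incubated 30 min with compound, then 50 µM curcumin for 4 h; buffer G lysates (30 µg) immunoblotted with antibody detecting full-length PARP and the 89 kDa fragment, actin loading control; densitometry, means ± sem of ≥3 experiments, one-way ANOVA with Bonferroni.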

Data set [13] is described as follows: Effect on PARP protein level in mouse C2 cells at 15 uM incubated for 30 mins by SDS-PAGE and immunoblotting method. In kind it is cell-based. Particulars: c2, 0.5 h.
Data set [14] deals with C2. As to the kind of experiment: Inhibition of curcumin-induced JNK phosphorylation in mouse C2 cells at 15 uM pre-incubated for 30 mins before curcumin exposure for 2 hrs by SDS-PAGE and immunoblotting method.
The nature of data set [15]: Cytotoxic activity against mouse C2 cells assessed as cell viability at 50 uM after 24 hrs by MTT assay (reference value: 100%). In kind it is cell-based. Particulars: read-out: Activity. The method in brief: as §1
Data set [16] concerns C2. As to the kind of experiment: Inhibition of H2O2-induced ERK phosphorylation in mouse C2 cells at 30 uM pre-incubated for 30 mins before H2O2 exposure for 15 mins by SDS-PAGE and immunoblotting method. In kind it is cell-based. The method in brief:
as §2

The test system of data set [17] is C2. As to the kind of experiment: Inhibition of H2O2-induced JNK phosphorylation in mouse C2 cells at 30 uM pre-incubated for 30 mins before H2O2 exposure for 15 mins by SDS-PAGE and immunoblotting method. In kind it is cell-based. The method in brief: as §2
The subject of data set [18] is C2. As to the kind of experiment: Inhibition of curcumin-induced ERK phosphorylation in mouse C2 cells at 30 uM pre-incubated for 30 mins before curcumin exposure for 15 mins by SDS-PAGE and immunoblotting method. In kind it is cell-based. The method in brief:
as §3

Data set [19] deals with C2. Kind of data set: Inhibition of curcumin-induced JNK in mouse C2 cells assessed as reduction in c-Jun phosphorylation at 30 uM pre-incubated for 30 mins before curcumin exposure for 4 hrs by Western blotting method. In kind it is cell-based. The method in brief: as §4
Data set [20] relates to C2. As to the kind of experiment: Inhibition of curcumin-induced apoptosis in mouse C2 cells assessed as reduction in PARP cleavage at 30 uM pre-incubated for 30 mins before curcumin exposure for 4 hrs by SDS-PAGE and immunoblotting method. In kind it is functional, cell-based. The method in brief:
as §5

Data set [21] can be described thus: Effect on PARP protein level in mouse C2 cells at 30 uM incubated for 30 mins by SDS-PAGE and immunoblotting method. In kind it is cell-based. Particulars: c2, 0.5 h.
The nature of data set [22]: Cytotoxic activity against mouse C2 cells assessed as cell viability at 30 uM after 24 hrs by MTT assay (reference value: 100%). In kind it is cell-based. Particulars: read-out: Activity. The method in brief:
as §1

Data set [23] in a line: Cytoprotective activity against curcumin-induced cytotoxicity in mouse C2 cells assessed as cell viability at 30 uM after 24 hrs by MTT assay (reference value: 83.8 +/- 0.4%). In kind it is functional. Particulars: C2, 24 h, read-out: Activity.
For data set [24], the system named is C2. Kind of data set: Inhibition of curcumin-induced JNK phosphorylation in mouse C2 cells at 30 uM pre-incubated for 30 mins before curcumin exposure for 2 hrs by SDS-PAGE and immunoblotting method.
The subject of data set [25] is C2. Kind of data set: Inhibition of curcumin-induced apoptosis in mouse C2 cells assessed as reduction in PARP cleavage at 2.5 uM pre-incubated for 30 mins before curcumin exposure for 4 hrs by SDS-PAGE and immunoblotting method. In kind it is functional, cell-based. The method in brief: as §5
Data set [26] in a line: Effect on PARP protein level in mouse C2 cells at 2.5 uM incubated for 30 mins by SDS-PAGE and immunoblotting method. In kind it is cell-based. Particulars: c2, 0.5 h.

As for `Oc1ccc(/C=C/c2cc(O)cc(O)c2)cc1` [RESVERATROL], the IC50 in [1] was 96 µM.
Turning to `CN1CC(O)(c2ccc(-c3ccccc3)cc2)Oc2ccccc21` (centres undefined), in data set [1], the IC50 amounted to 119 µM. In data set [2], the viability at 1 µM worked out at 84.6%. Further, the viability at 15 µM in data set [3] stood at 97.1%; in [7] it was 53.6%. The viability at 30 µM in data set [4] is 76.2%. The viability at 50 µM in data set [5] stood at 71.6%. Besides, in data set [6], the viability at 24 h, 15 µM was 98.1%. Also, the inhibition with C2 [8] stood at 55%; in the data set on C2 [9], 81%; in the data set with C2 [10] it was 79%. The inhibition entry in the data set with C2 [11], in the data set on C2 [12] and in the data set on C2 [14] was “inactive” throughout. In data set [13], the Activity result was “Non-toxic”.
For the compound `COc1cc(/C=C/C(=O)CC(=O)/C=C/c2ccc(O)c(OC)c2)ccc1O` [CURCUMIN], the viability at 1 µM in [2] is 85.5%. Moreover, the viability at 15 µM in data set [3] is 90.2%. For the same compound, the viability at 30 µM in data set [4] worked out at 93.1%. The viability at 50 µM in data set [5] came to 53.6%. Moreover, the viability at 24 h, 50 µM in data set [15] stood at 83.8%. Besides, the inhibition with C2 [8] stood at 55%; in the data set on C2 [9], 81%.
Take `CN1CC(O)(c2ccc(-c3ccccc3)cc2)Sc2ccccc21` (centres undefined): the IC50 in data set [1] was 271 µM. In addition, the viability at 1 µM in [2] came out at 81.6%. In data set [3], the viability at 15 µM was found to be 87.1%. Besides, the viability at 30 µM in [4] and in data set [23] was 99.1% each time. Further, in data set [5], the viability at 50 µM is 97.6%. In addition, the inhibition worked out at 55% in the data set on C2 [16]; 81% in the data set on C2 [17]; 53% in the data set with C2 [18]; 40% in the data set on C2 [19]; 50% in the data set on C2 [24]. Also, the inhibition entry in the data set on C2 [20] is “Active”. Besides, the Activity entry in data set [21] is “Non-toxic”. Further, in data set [22], the viability at 24 h, 30 µM came to 99.5%.
Regarding `COc1ccc2[nH]cc(CCNC(C)=O)c2c1` [MELATONIN], the results for the viability at 15 µM in [3] and in data set [7] were 92.5% and 98.5%, respectively. In addition, the viability at 24 h, 15 µM in data set [6] came to 96.9%. For the same compound, the inhibition in the data set with C2 [10] was 53%; with C2 [11], 57%; in the data set on C2 [14], 50%.
With `N#C/C(=C1/Nc2ccccc2S1)c1ccnc(NCCc2cccnc2)n1`, the inhibition result in the data set on C2 [25] is “Active”. Moreover, in data set [26], the Activity result was “Non-toxic”.

Usually IC50 stands for the concentration needed to halve the response being measured. A word on the inhibition: it is the percentage by which the read-out fell short of the control.
